Converted amounts (≈) assume the structure as drawn. The source made the active and inactive calls. No cut-off for these calls is given here.
Experiments:
Staphylococcus aureus [1] = assay: Antimicrobial activity against Staphylococcus aureus ATCC 6538 at 100 ug/disk after 48 hrs; type: functional; conditions: ATCC 6538, 48 h, read-out: IZ
HeLa = assay: Growth inhibition of human HeLa cells after 4 hrs by MTT assay; type: functional, cell-based
Outline: (§1)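 MTT viability: 10⁴ cells/well attached overnight, then exposed to serial dilutions (from a 10 mg/mL DMSO stock) in medium, with 0.2% DMSO vehicle, for 4 h at 37 °C, 5% CO₂. Medium was then changed to fresh DMEM, followed by MTT (0.5 mg/mL) for 3 h at 37 °C in the dark. Formazan was dissolved in DMSO and read at 540 nm to give IC50.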

Streptococcus mutans = assay: Antimicrobial activity against Streptococcus mutans ATCC 25175 at 100 ug/disk after 24 hrs; type: functional, organism-based
Outline: (§2)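 Bacteria were grown on Mueller-Hinton agar. 6 mm paper disks carrying 100 µg compound were placed on the agar surface and plates were incubated at 37 °C for 24 h. The read-out was the presence and diameter of the inhibition zone, with a ciprofloxacin disk (100 µg) as reference.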

Enterococcus faecalis = assay: Antimicrobial activity against Enterococcus faecalis ATCC 19433 at 100 ug/disk after 24 hrs; type: functional, organism-based; outline: as §2
Staphylococcus aureus [2] = assay: Antimicrobial activity against Staphylococcus aureus ATCC 6538 after 24 hrs by broth dilution assay; type: functional; conditions: ATCC 6538, 24 h
Micrococcus luteus = assay: Antimicrobial activity against Sarcina lutea CMCC B28001 at 100 ug/disk after 24 hrs; type: functional, organism-based; outline: as §2
Geotrichum candidum = assay: Antifungal activity against Geotrichum candidum AS2.498 at 100 ug/disk after 48 hrs
Candida albicans = assay: Antifungal activity against Candida albicans ATCC 10231 at 100 ug/disk after 48 hrs
Aspergillus fumigatus = assay: Antifungal activity against Aspergillus fumigatus ATCC 10894 at 100 ug/disk after 48 hrs
HCT-116 = assay: Growth inhibition of human HCT116 cells after 4 hrs by MTT assay; type: functional, cell-based; conditions: HCT-116, 4 h; outline: as §1

IC50 (HeLa) [µM] | MIC (Staphylococcus aureus [2]) [µM] | IC50 (HCT-116) [µM] | SMILES | zone of inhibition at 100 µg/disc (Staphylococcus aureus [1]) [mm] | Activity (Streptococcus mutans) | Activity (Enterococcus faecalis) | Activity (Micrococcus luteus) | Activity (Geotrichum candidum) | Activity (Candida albicans) | Activity (Aspergillus fumigatus)
– | – | – | O=C(O)c1cn(C2CC2)c2cc(N3CCNCC3)c(F)cc2c1=O [CIPROFLOXACIN] | 35 | – | – | – | – | – | –
54 | 270 (≈ 100 µg/mL) | > 270 | COC1=C(c2ccc(OC)cc2)C(=O)[C@H](O)[C@@](O)(c2ccc(OC)cc2)C1 [GLIOCLADININ A] | 15 | inactive | inactive | inactive | inactive | inactive | inactive
40 | 130 (≈ 65.1 µg/mL) | 80 | COc1ccc(-c2cc(O)c(-c3ccc(OC)cc3)c(O)c2O[C@@H]2O[C@H](CO)[C@@H](O)[C@H](O)[C@H]2O)cc1 [GLIOCLADININ B] | 20 | inactive | inactive | inactive | inactive | inactive | inactive
